Ends that are not written are not given here.
Target: recombinant human VEGFR-2 (Homo sapiens, UniProt P35968)
Assay: SPR binding affinity to immobilized VEGFR-2
Procedure, shortened: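 Recombinant human receptor protein amine-coupled to a CM5 chip. Test peptides diluted in HBS-EP buffer and flowed over the surface at 0.0156, 0.03125, 0.0625, 0.125 and 0.25 μM, with resonance unit changes recorded. Response curves were fitted to a 1:1 Langmuir binding model to give the equilibrium dissociation constant KD.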

recombinant human VEGFR-2, sequence (P35968 20-1356): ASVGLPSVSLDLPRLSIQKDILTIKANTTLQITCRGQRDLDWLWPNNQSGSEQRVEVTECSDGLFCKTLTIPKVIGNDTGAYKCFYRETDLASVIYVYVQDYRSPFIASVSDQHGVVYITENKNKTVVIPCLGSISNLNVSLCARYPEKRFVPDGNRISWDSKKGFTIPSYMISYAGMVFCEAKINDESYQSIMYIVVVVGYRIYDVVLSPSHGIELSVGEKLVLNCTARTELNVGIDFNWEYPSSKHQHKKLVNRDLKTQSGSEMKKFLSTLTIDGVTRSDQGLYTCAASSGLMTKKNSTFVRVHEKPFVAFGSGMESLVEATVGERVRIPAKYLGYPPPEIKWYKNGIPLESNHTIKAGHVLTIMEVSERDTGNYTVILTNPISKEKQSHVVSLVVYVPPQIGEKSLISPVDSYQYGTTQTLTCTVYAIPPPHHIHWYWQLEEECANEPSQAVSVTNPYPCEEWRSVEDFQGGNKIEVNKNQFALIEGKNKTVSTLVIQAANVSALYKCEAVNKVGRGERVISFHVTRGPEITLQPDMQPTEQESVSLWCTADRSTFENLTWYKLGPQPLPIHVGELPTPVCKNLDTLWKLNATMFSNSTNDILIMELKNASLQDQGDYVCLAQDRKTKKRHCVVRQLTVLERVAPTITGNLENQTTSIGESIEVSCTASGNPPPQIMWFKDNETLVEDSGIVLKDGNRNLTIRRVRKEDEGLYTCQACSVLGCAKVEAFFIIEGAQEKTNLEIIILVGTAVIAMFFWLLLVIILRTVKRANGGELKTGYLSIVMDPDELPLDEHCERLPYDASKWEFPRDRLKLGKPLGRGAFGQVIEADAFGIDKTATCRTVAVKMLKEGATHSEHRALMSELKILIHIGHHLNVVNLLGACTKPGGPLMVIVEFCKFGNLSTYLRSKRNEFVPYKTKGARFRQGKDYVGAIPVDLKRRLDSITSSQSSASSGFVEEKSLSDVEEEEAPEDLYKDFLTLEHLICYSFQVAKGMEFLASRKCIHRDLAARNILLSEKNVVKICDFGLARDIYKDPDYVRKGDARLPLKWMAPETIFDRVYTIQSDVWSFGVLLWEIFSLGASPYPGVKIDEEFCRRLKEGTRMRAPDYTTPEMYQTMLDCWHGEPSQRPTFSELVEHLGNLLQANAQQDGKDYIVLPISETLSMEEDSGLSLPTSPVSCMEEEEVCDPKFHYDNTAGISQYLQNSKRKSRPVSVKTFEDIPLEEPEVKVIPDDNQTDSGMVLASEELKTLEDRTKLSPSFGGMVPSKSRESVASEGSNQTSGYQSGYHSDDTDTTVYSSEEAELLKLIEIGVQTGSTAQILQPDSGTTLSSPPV

Row | Compound | Kd [nM]
1 | CC(C)C[C@H](NC(=O)[C@H](Cc1c[nH]c2ccccc12)NC(=O)[C@@H](NC(=O)[C@H](C)NC(=O)[C@H](CS)NC(=O)[C@H](CCCNC(=N)N)NC(=O)[C@H](CCCNC(=N)N)NC(=O)[C@H](CCCNC(=N)N)NC(=O)[C@H](CCC(N)=O)NC(=O)[C@H](CCCNC(=N)N)NC(=O)[C@H](CCCNC(=N)N)NC(=O)[C@H](CCCCN)NC(=O)[C@H](CCCCN)NC(=O)[C@@H](N)CCCNC(=N)N)[C@@H](C)O)C(=O)N1CCC[C@H]1C(=O)N1CCC[C@H]1C(=O)N[C@@H](CCCNC(=N)N)C(=O)O [TAT-AT7] | 22.8
2 | ATWLPPRC [AT7] | 283
